Assay results pooled from the literature.
Each line is one published result; the experiments were not run side by side. Converted amounts (≈) assume the structure as drawn.
Organism: Staphylococcus aureus

The inhibition zone of O=C(/C=C/C=C/c1ccccc1)c1ccccc1OCc1ccc(Cl)cc1 is reported as 7 mm (microbial growth, well diffusion; MTCC96; 1000 µg/mL, 18 h).
With CC1(C)S[C@@H]2[C@H](NC(=O)[C@H](N)c3ccccc3)C(=O)N2[C@H]1C(=O)O the MIC90 was greater than 128 µg/mL (microbial growth; MRSA; clinical isolate).
With CN(C)CCCN1c2ccccc2Sc2ccc(Cl)cc21 the MBC was 64 µg/mL (microbial killing, broth dilution; ATCC43300; 18 h).
Nc1ccc(S(=O)(=O)Nc2ncccn2)cc1 has an inhibition zone of 2 mm (microbial growth, well diffusion; MRSA; 20 µg/mL).
O=C(/C=C/C=C/c1ccccc1)c1ccccc1OCc1ccccc1Cl has an inhibition zone of 7 mm (microbial growth, well diffusion; MTCC96; 1000 µg/mL, 18 h).
C=C[C@]1(C)C[C@@H](OC(=O)CS[C@@H]2C[C@H]3CC[C@@H](C2)N3C)[C@]2(C)[C@H](C)CC[C@]3(CCC(=O)[C@H]32)[C@@H](C)[C@@H]1O has an MIC90 of 0.0625 µg/mL (≈ 0.121 µM) (microbial growth; MSSA; clinical isolate).
Cc1cccc2c(=O)n(-c3ccccc3)c(SCC(=O)NN=Cc3ccc(OS(C)(=O)=O)cc3)nc12 has an inhibition zone of 2 mm (microbial growth, well diffusion; MRSA; 20 µg/mL).
CN[C@H](CC(C)C)C(=O)N[C@H]1C(=O)N[C@@H](CC(N)=O)C(=O)N[C@H]2C(=O)N[C@H]3C(=O)N[C@H](C(=O)N[C@H](C(=O)O)c4cc(O)cc(O)c4-c4cc3ccc4O)[C@H](O)c3ccc(c(Cl)c3)Oc3cc2cc(c3O[C@@H]2O[C@H](CO)[C@@H](O)[C@H](O)[C@H]2O[C@H]2C[C@](C)(N)[C@H](O)[C@H](C)O2)Oc2ccc(cc2Cl)[C@H]1O gave an MIC90 of 1 µg/mL (≈ 0.69 µM) (microbial growth; MSSA; clinical isolate).
The MBC of CN1CCN(CCCN2c3ccccc3Sc3ccc(Cl)cc32)CC1 is reported as 64 µg/mL (microbial killing, broth dilution; ATCC43300; 18 h).
The inhibition zone of CCS(=O)(=O)Oc1ccc(C=NNC(=O)CSc2nc3c(C)cccc3c(=O)n2-c2ccccc2)cc1OC is reported as 3 mm (microbial growth, well diffusion; MRSA; 20 µg/mL).
The MIC50 of COc1ccc2cc3[n+](cc2c1OC)CCc1cc2c(cc1-3)OCO2 is reported as 72 µM (microbial growth; 24 h).
O=C(/C=C/C=C/c1ccccc1)c1ccccc1OCc1ccc(Cl)c(Cl)c1 has an inhibition zone of 7 mm (microbial growth, well diffusion; MTCC96; 1000 µg/mL, 18 h).
CC[C@H]1OC(=O)[C@H](C)[C@@H](O[C@H]2C[C@@](C)(OC)[C@@H](O)[C@H](C)O2)[C@H](C)[C@@H](O[C@@H]2O[C@H](C)C[C@H](N(C)C)[C@H]2O)[C@](C)(O)C[C@@H](C)/C(=N\OCOCCOC)[C@H](C)[C@@H](O)[C@]1(C)O has an MIC90 of 64 µg/mL (≈ 76.5 µM) (microbial growth; MSSA; clinical isolate).
The inhibition zone of CCS(=O)(=O)Oc1ccc(C=NNC(=O)CSc2nc3ccc(Cl)cc3c(=O)n2-c2ccccc2)cc1 is reported as 2 mm (microbial growth, well diffusion; MRSA; 20 µg/mL).
With CC(=O)NC[C@H]1CN(c2ccc(N3CCOCC3)c(F)c2)C(=O)O1 the MIC90 was 2 µg/mL (≈ 5.93 µM) (microbial growth; MRSA; clinical isolate).
The inhibition zone of CCS(=O)(=O)Oc1ccc(C=NNC(=O)CSc2nc3c(C)cccc3c(=O)n2-c2ccccc2)cc1 is reported as 3 mm (microbial growth, well diffusion; MRSA; 20 µg/mL).
COc1cc2c(cc1OC)[C@@H]1Cc3ccc(OC)c(OC)c3CN1CC2 has an MIC50 of greater than 1600 µM (microbial growth; 24 h).
